High-throughput results from PubChem BioAssay.
Only some compounds are listed: those with a hit (about 3.5% of all), similar ones and a draw of the others.
MrgX1 antagonist – blocks BAM8-22 activation of human MrgX1 receptor. MRGX1-HEK293 calcium flux, Fluo-4, BAM8-22 antagonism; hits give low values. B-score at 10 µM. hit rate 1.3% among 310,000. AID 588676;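 active = calcium-response B-score plate-corrected more than 3 library SD below zero, starting fluorescence within 5 deviations, no agonist response on first addition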;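 note: peak minus trough fluorescence over baseline after final BAM8-22 challenge near maximal dose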
Target sequence (Q96LB2 whole entry, looked up): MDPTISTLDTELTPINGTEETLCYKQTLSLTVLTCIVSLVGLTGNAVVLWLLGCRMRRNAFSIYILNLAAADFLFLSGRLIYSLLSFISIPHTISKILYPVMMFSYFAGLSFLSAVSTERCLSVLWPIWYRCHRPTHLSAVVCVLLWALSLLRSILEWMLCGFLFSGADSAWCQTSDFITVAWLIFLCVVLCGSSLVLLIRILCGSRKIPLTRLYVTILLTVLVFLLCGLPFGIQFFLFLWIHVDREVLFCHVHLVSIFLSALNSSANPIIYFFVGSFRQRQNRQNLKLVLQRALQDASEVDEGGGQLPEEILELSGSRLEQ
RGS4 block – inhibitors of human RGS4; P49798; HEK293 M3R/RGS4 inducible, Fluo-4 calcium flux; hits give high values; triggered by carbachol at its EC20; B-score at 10 µM; hit rate 0.45% among 310,000; AID 463165;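 active = B-score, a plate-corrected calcium signal, over three deviations above library mean, with baseline fluorescence within five deviations of library mean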;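 note: RGS4 expression induced by doxycycline in cells with stable M3 receptor; B-score is computed from the integrated fluorescence ratio over baseline after carbachol; higher B-score means a larger calcium signal and so more RGS4 inhibition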
RGS4 act – RGS4 potentiation or activation | HEK293 M3R/inducible RGS4, carbachol calcium flux Fluo4; hits give low values | AID 463111 | hit rate 0.92% among 310,000 | B-score at 10 µM;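 active = B-score of the integrated calcium signal more than 4 SD below the library mean, with starting fluorescence not abnormally high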;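 note: negative B-score means reduced calcium response which marks RGS4 activation or potentiation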
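Also added: carbachol at ECmax as muscarinic agonist stimulus; Assay system: HEK293 cells with stable M3R and inducible RGS4; Timing: overnight RGS4 induction, 30 min dye load 37 °C, 20 min compound RT; Measured by: Fluo4-AM (2 µM) calcium-flux fluorescence, kinetic read.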
MrgX1 allo act – human MrgX1 positive allosteric modulation, primary screen; Q96LB2; MrgX1-HEK293, Fluo-4 calcium flux, FDSS; hits give high values; B-score at 10 µM; hit rate 0.63% among 310,000;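 active = plate-corrected calcium response at least 3 library SD above typical, normal starting fluorescence, not activating the receptor alone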;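 note: compound read alongside a low EC10 to EC30 dose of BAM8-22 agonist; peak minus trough fluorescence over baseline measured at the second addition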
MrgX1 ag – activates human MrgX1 receptor signaling. Q96LB2. MrgX1-HEK293 cells, Fluo-4 calcium fluorescence, agonist mode; hits give high values. B-score at 10 µM. hit rate 0.44% among 310,000;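 active = calcium response B-score plate-corrected fluorescence ratio at least 3 library SD, with starting fluorescence B-score inside 5 SD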
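Test system: HEK293 cells stably expressing human MrgX1 receptor; amount: 15,000 cells per well; doses: compound delivered in addition one of three; times: overnight plating before 1 h dye loading; detection: Fluo-4 NW calcium-flux fluorescence, kinetic read; read-out basis: B-scored fluorescence response ratio; controls: positive and negative controls per plate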
Numbers stand for hits; - = inactive; . = not tested or not shown.

SMILES	MrgX1 antagonist	RGS4 block	RGS4 act	MrgX1 allo act	MrgX1 ag
O=C(NC(=S)Nc1ccc(F)c(Cl)c1)C1CC1	-	-	-	-	-
O=C(CCS(=O)(=O)c1ccccc1)NC1CCCCC1	-	-	-	-	-
Cc1cc([N+](=O)[O-])nn1CCCC(=O)NCc1ccc(F)cc1	-	-	-	14	-
C#CCOCCOCCOCCNc1nc(N2CCOCC2)nc(N2CCN(C(=O)CCCCCCCCCCNC(=O)[C@H]([C@@H](C)CC)n3cc(CCCCN=C(N)N)nn3)CC2)n1	-	.	.	-	-
Cc1cc(OCCN2CCC(Cc3ccccc3)CC2)ccc1[N+](=O)[O-]	-	-	-8	-	-
O=C(CSc1ccc(-c2nc3ccccc3[nH]2)cn1)Nc1ccc(S(=O)(=O)N2CCCC2)cc1	-	-	-7.1	-	-
CCn1c(C(Cc2ccccc2)NC(=O)COC)nc2ccccc21 (configuration not stated)	-	-	-	-	-
O=C(c1ccc(COc2ccccc2Cl)o1)N1CCN(Cc2ccc3c(c2)OCO3)CC1	-	-	-	-	-
FC(F)Oc1ccc(NC(=S)Nc2ccc3cn[nH]c3c2)cc1	-	-	-	-	-
N#Cc1ccccc1Oc1ccccc1C=O	-	-	-	-	27
CCCc1nc(SCC(=O)N2CCC(Cc3ccccc3)CC2)c2c(=O)n(C)c(=O)n(C)c2n1	-	-	-7.3	-	-
CCOC(=O)N1CCN(C(=O)CSCC(=O)Nc2nc(-c3ccc(-c4ccccc4)cc3)cs2)CC1	-6.4	-	-	-	-
COC(=O)C1=C(C)NC(=O)/C1=C\c1cc(C)n(-c2ccccc2F)c1C	-5.5	-	-	-	-
O=C(Nc1ccccc1)N1CCCC(c2nc(-c3ccc(F)cc3)no2)C1 (configuration not stated)	-	-	-	-	-
COc1ccc(/C=C/C(=O)c2ccc3ccccc3c2O)cc1CN1CCOCC1	-4.69	-	-	-	-
CSc1ccccc1C(=O)C1CCCN(C(=O)CCN2CCCO2)C1 (configuration not stated)	-	-	-	-	-
C=CCSc1nc2c(c(C3CC=CCC3)c1C#N)CCC2 (configuration not stated)	-	-	-	-	-
CC1(C)[C@@H](O)CC[C@]2(C)C3C(O)C=C4[C@H]5C[C@@](C)(C(=O)O)CC[C@]5(C)CC[C@]4(C)[C@]3(C)CC[C@@H]12 (some centres not stated)	-	-	-	-	28.8
COc1ccc(CCNC(=O)c2cc3c(=O)n4ccccc4nc3n(C3CCCCC3)c2=N)cc1	-	-	-7.1	-	-
COCCCNCCOc1ccc(C(C)(C)c2ccccc2)cc1	-	-	-7.8	-	-
Cc1ccc(S(=O)(=O)c2nnn3c2nc(NCCCN2CCCC2=O)c2ccccc23)cc1C	-	-	-	-	-
O=C(CN1C(=O)S/C(=C/c2ccc(N3CCOCC3)cc2)C1=O)N1CCOCC1	-	-	-7.24	-	-
N#CCC(=O)N1CCN(C=O)CC1	-5.5	-	-	-	-
C[C@H]1c2cccc(O)c2C(O)=C2C(=O)[C@]3(O)C(O)=C(C(N)=O)C(=O)[C@@H](N(C)C)C3[C@@H](O)C21 (some centres not stated)	-6.8	-	-	-	-
COc1ccc2nc(CCN(C)C(=O)C3CCC(=O)N(Cc4cccc(F)c4)C3)[nH]c2c1 (configuration not stated)	-	-	-	-	-
SMILES	MrgX1 antagonist	RGS4 block	RGS4 act	MrgX1 allo act	MrgX1 ag
COc1ccc(OCC(=O)Nc2ccccc2N2CCCCC2)cc1	-	-	-	15	-
Nc1ncnc2c1ncn2[C@H]1C[C@H](O)[C@@H](COP(=O)(O)O)O1	-	-	-	-	-
CN1CCN(CC#CCC(O)(c2ccccc2)C2CCCC2)CC1 (configuration not stated)	-	-	-7.5	-	-
Cc1cc(=O)[nH]c(SCC(=O)NC(C)C2CC3CCC2C3)c1C#N (configuration not stated)	-	-	-	-	-
CC(NC(=O)c1ccco1)C(=O)N(C)Cc1ccc(C(F)(F)F)cc1 (configuration not stated)	-	-	-	-	-
O=C(CC(=O)c1ccccc1)Nc1ccccn1	-	-	-	-	-
Cc1cccc(NC2=Nc3ccccc3N3C2=Nc2c(c(C)nn2-c2ccccc2)C3c2ccc(O)c(O)c2)c1 (configuration not stated)	-	-	-	-	-
